Measurements published in ChEMBL document CHEMBL2157895, “Selective Dual Inhibitors of the Cancer-Related Deubiquitylating Proteases USP7 and USP47” (ACS Med Chem Lett, 2012).
The source made the active and inactive calls. No cut-off for these calls is given here.

Key:
[1] = target: T1, Ubiquitin carboxyl-terminal hydrolase 21 (Homo sapiens) (UniProt Q9UK80); test: Inhibition of HIs6-tagged USP21 by Ub-CHOP reporter assay
T1 sequence (whole entry): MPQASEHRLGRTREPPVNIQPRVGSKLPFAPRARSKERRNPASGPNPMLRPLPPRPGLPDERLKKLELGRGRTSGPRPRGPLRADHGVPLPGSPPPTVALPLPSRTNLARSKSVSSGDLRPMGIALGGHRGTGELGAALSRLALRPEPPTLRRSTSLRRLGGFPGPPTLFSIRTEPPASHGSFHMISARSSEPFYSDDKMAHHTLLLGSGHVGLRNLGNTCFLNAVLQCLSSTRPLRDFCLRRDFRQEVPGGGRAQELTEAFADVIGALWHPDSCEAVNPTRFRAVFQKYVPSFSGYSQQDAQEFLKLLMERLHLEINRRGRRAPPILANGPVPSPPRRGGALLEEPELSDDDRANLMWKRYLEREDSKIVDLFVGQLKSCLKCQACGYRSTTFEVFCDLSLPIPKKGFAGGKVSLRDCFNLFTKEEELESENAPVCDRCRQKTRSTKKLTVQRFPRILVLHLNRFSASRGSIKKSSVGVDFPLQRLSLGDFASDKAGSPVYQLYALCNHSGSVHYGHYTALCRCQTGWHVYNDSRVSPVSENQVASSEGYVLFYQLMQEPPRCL

[2] = target: T2, Ubiquitin carboxyl-terminal hydrolase 8 (Homo sapiens) (UniProt P40818); test: Inhibition of USP8 by Ub-CHOP reporter assay
T2 sequence (whole entry): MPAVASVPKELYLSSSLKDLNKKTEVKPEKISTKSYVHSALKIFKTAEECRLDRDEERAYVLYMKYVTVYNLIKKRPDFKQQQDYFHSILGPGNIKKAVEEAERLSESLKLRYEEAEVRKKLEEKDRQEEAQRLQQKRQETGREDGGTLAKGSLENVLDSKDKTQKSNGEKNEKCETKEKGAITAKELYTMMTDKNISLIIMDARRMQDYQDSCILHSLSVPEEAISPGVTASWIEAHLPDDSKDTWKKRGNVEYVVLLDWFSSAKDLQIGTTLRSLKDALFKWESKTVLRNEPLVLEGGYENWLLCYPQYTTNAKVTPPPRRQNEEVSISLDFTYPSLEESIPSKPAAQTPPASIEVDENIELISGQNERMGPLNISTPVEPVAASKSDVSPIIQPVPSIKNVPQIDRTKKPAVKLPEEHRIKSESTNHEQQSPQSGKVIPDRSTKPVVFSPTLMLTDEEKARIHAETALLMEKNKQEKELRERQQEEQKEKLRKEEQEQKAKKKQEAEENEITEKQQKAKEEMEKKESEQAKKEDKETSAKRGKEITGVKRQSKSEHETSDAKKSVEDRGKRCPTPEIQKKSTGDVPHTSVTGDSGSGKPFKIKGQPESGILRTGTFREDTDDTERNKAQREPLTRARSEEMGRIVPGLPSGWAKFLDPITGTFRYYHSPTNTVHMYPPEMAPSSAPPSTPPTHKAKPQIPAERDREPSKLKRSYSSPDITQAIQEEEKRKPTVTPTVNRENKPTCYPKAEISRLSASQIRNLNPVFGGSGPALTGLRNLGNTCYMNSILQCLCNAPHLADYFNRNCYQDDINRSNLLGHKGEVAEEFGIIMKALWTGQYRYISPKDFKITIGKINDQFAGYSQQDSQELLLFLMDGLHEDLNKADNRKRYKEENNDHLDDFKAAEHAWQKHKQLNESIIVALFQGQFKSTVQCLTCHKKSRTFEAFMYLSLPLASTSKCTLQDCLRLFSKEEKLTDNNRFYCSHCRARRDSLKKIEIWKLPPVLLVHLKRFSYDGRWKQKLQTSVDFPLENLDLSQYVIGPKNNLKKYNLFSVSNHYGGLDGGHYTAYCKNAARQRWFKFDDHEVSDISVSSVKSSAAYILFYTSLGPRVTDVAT

[3] = target: T3, Ubiquitin carboxyl-terminal hydrolase 2 (Homo sapiens) (UniProt O75604); test: Inhibition of USP2 expressed in Escherichia coli BL21(DE3) by Ub-CHOP reporter assay
T3 sequence (whole entry): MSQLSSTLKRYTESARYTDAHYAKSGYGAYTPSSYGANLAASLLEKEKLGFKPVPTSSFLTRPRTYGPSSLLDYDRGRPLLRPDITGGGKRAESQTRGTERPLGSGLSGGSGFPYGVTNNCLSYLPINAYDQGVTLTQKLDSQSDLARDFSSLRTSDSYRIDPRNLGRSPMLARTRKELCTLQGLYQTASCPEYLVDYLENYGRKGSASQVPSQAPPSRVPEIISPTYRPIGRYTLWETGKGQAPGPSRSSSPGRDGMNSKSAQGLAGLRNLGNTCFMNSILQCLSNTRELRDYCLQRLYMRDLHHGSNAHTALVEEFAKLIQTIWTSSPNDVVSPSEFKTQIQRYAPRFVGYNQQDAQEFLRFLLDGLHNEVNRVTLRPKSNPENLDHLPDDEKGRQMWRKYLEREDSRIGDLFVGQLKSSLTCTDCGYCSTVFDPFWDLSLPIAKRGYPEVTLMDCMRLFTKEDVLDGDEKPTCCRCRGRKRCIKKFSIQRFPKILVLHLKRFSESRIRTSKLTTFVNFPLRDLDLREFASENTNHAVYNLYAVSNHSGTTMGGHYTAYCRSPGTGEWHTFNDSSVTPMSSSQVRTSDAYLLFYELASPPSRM

[4] = Inhibition of 20s proteasome
[5] = target: T4, Ubiquitin carboxyl-terminal hydrolase 7 (Homo sapiens, UniProt Q93009); test: Inhibition of USP7 in human HCT116 cells assessed as increase in p21 level at 30 uM incubated up to 48 hrs by Western blot analysis relative to control; type: cell-based; conditions: HCT-116
T4 sequence (Q93009 whole entry, looked up): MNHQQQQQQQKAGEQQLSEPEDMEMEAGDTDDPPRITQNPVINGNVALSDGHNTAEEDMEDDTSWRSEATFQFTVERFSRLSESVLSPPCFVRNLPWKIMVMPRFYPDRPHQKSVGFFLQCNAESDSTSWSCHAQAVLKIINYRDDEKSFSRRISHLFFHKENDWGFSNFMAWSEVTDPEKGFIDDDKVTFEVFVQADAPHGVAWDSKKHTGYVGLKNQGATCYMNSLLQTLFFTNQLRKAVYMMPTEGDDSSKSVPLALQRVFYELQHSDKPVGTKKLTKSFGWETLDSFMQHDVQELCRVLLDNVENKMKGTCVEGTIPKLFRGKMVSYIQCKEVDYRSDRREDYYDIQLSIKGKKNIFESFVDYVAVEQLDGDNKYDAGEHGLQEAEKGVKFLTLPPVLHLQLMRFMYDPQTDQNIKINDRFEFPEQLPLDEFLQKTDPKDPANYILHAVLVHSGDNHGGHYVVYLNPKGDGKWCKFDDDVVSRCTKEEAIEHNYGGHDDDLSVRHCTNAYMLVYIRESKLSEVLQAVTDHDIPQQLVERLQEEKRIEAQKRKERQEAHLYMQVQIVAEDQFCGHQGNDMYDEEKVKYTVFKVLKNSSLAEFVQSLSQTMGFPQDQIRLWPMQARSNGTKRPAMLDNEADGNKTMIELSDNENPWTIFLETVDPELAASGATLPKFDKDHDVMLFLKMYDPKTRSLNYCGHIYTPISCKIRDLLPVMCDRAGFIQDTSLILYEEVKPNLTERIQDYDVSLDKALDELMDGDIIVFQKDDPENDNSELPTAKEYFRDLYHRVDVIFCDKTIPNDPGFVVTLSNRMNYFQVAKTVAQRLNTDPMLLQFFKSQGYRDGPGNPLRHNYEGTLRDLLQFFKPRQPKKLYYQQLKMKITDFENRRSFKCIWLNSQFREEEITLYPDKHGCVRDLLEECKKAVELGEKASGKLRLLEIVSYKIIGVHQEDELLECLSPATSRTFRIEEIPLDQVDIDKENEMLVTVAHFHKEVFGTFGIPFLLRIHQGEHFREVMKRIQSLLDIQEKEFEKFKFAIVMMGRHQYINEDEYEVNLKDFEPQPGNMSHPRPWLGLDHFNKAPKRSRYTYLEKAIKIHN
Method in brief: (§1)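 HCT-116 human colon cancer cells were incubated with 30 μM compound or with vehicle (0.3% DMSO). Lysates were separated by SDS-PAGE and Western blotted with antibodies to p53 and p21, with actin as the loading standard. Treated cells were compared with DMSO controls.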

[6] = Metabolic stability of the compound in rat plasma assessed as compound remaining at 1 uM after 3 hrs; type: ADME, cell-free; conditions: read-out: Stability
[7] = target: T4, Ubiquitin carboxyl-terminal hydrolase 7; test: Inhibition of USP7 in human HCT116 cells assessed as increase in p53 level at 30 uM incubated up to 48 hrs by Western blot analysis relative to control; type: cell-based; conditions: HCT-116; method in brief: as §1

Structure (SMILES): CS(=O)(=O)c1ccc(NC(=O)c2cc(C#N)c(Sc3c(Cl)cncc3Cl)s2)cc1
- inhibition [1]: inactive
- inhibition [2]: inactive
- inhibition [3]: inactive
- inhibition [4]: inactive
- inhibition [5]: Active
- remaining at 3 h, 1 µM [6]: 97%
- inhibition [7]: Active
